# Results: paper PMC10764114 (ACS Omega, 2023)
# What was measured:
# [1] = test system: U87-malignant glioma (ATCC-HTB-14); assay: MTT assay, cytotoxicity against U87-malignant glioma cells; assay type: cell-based, human; conditions: Homo sapiens, Glioma cell
# Method in brief: (§1)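 Cells grown in DMEM (4.5 g/L glucose, 10% FBS, 1% penicillin/streptomycin) at 37 °C, 5% CO₂. Seeded at 1 × 10³ cells/well and left 24 h to adhere. Test compound added at 10, 40, 80, 100 or 150 μM for 48 h (text also states MTT added 24 h post-dosing). MTT in PBS added for 3 h, formazan dissolved in DMSO for 30 min, OD read at 550 nm, % viability calculated from absorbance.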
# [2] = MTT assay, cytotoxicity against normal HEK293 cells; assay type: cell-based, human; conditions: human, HEK293 cells
# Method in brief: as §1
# [3] = test system: human embryonic kidney HEK293 cell line; assay: as above; assay type: cell-based; conditions: compared with malignant glioma U87 cells, 10-150 μM
# Method in brief: as §1
smiles,measurement,setting,value
"CC(C)Cc1ccc(C(C)C(=O)NN=Cc2ccc(OCC(=O)NN=Cc3ccc(O)cc3O)cc2)cc1 (stereo not drawn) [5e, N′-(4-(2-(2-(2,4-Dihydroxybenzylidene)hydrazinyl)-2-oxoethoxy)benzylidene)-2-(4-isobutylphenyl)propanehydrazide]",viability at 10 µM,[1]; read-out: % cell viability U87,43.4%
same,viability at 40 µM,[1]; read-out: % cell viability U87,41%
same,viability at 80 µM,[1]; read-out: % cell viability U87,39.9%
same,viability at 100 µM,[1]; read-out: % cell viability U87,28.5%
same,viability at 150 µM,[1]; read-out: % cell viability U87,27.5%
same,IC50,[1]; read-out: IC50 (μM ± SEM U87),5.75 ± 0.43 µM
same,"viability at 48 h, 10 μM",[2],69.4%
same,"viability at 48 h, 40 μM",[2],69.1%
same,"viability at 48 h, 80 μM",[2],67.9%
same,"viability at 48 h, 100 μM",[2],62.1%
same,"viability at 48 h, 150 μM",[2],50.8%
same,cytotoxicity in noncancerous cells (HEK293),[3],lower cytotoxicity
